Reference: ChEMBL document CHEMBL4732243, “Design, synthesis, and structure activity relationship analysis of new betulinic acid derivatives as potent HIV inhibitors” (Eur J Med Chem, 2021)

How the values were obtained:
MT4 = test: Cytotoxicity against human MT4 cells assessed as reduction in cell viability incubated for 2 days by CytoTox-Glo cytotoxicity assay; type: cell-based; details: mt4, 48 h, time 2 day
In short: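 Mock-infected MT-4 cells cultured 2 days with a range of compound concentrations. Viability measured by CytoTox-Glo, following the kit protocol, as percent viable cells. CC50 is the concentration giving a 50% reduction in cell viability.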

[1] = system: Human immunodeficiency virus 1; test: Potency index, ratio of IC50 for bevirimat to IC50 for test compound for antiviral activity against HIV-1 NL4-3 infected in human MT4 cells assessed as reduction in p24 gag protein incubated for 4 days by ELISA; type: functional; details: time 4 day
In short: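 MT-4 cells infected with HIV-1 NL4-3 at MOI 0.01 and cultured with the test compounds. Bevirimat was run in parallel as the reference control. Supernatant p24 was measured on day 4 post-infection by antigen-capture ELISA. IC50 is the concentration that inhibits NL4-3 replication by 50%. The index is the bevirimat IC50 divided by the test-compound IC50.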

[2] = system: Human immunodeficiency virus 1; test: Antiviral activity against HIV-1 NL4-3 infected in human MT4 cells assessed as reduction in p24 gag protein incubated for 4 days by ELISA; type: functional, organism-based; details: Human immunodeficiency virus 1, NL4-3, MT4, 96 h
In short: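 MT-4 cells infected with HIV-1 NL4-3 at MOI 0.01, serial compound concentrations, in 96-well format. Supernatant p24 antigen measured by capture ELISA on day 4 post-infection. IC50 is the concentration that inhibits NL4-3 replication by 50%. Bevirimat run in parallel as the reference.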

| SMILES | CC50 (MT4) [nM] | Ratio IC50 [1] | IC50 ([2]; read-out: IC50) [nM] | IC50 ([2]; read-out: pIC50 (converted)) [nM] |
| --- | --- | --- | --- | --- |
| C=C(C)[C@@H]1CC[C@]2(C(=O)N3CCN(C(=O)/C=C/c4ccc(OCOC)c(OC)c4)CC3)CC[C@]3(C)[C@H](CC[C@@H]4[C@@]5(C)CC[C@H](OC(=O)CC(C)(C)C(=O)O)C(C)(C)[C@@H]5CC[C@]43C)[C@@H]12 | > 2000 | 2 | 25 | 25.1 |
| C=C(C)[C@@H]1CC[C@]2(C(=O)N3CCN(C(=O)/C=C/c4ccc(O)c(OC)c4)CC3)CC[C@]3(C)[C@H](CC[C@@H]4[C@@]5(C)CC[C@H](OC(=O)CC(C)(C)C(=O)O)C(C)(C)[C@@H]5CC[C@]43C)[C@@H]12 | > 2000 | 2 | 18 | 18.2 |
